Experiments:
Digitaria sanguinalis = assay: Post-emergence herbicidal activity against Digitaria sanguinalis (hairy crabgrass) assessed as growth inhibition at emulsified concentrate of 150 g/ai ha after 15 days by greenhouse test; type: functional
How it was run: (§1)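 About 20 seeds sown 1–3 cm deep, grown at 15–30 °C and 50% RH. Monocot seedlings sprayed postemergence at the one-leaf stage with a 100 g/L emulsifiable concentrate (DMF/Tween-80) diluted in water, 150 g ai/ha. Untreated and solvent controls included. Visual rating at 15 days, three replicates.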

Echinochloa crus-galli = assay: Post-emergence herbicidal activity against Echinochloa crus-galli (barnyard grass) assessed as growth inhibition at emulsified concentrate of 150 g/ai ha after 15 days by greenhouse test; type: functional; how it was run: as §1
Eclipta prostrata [1] = assay: Post-emergence herbicidal activity against Eclipta prostrata assessed as growth inhibition at emulsified concentrate of 75 g/ai ha after 15 days by greenhouse test; type: functional
How it was run: (§2)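 Compounds were made up as 100 g/L emulsifiable concentrates in DMF with Tween-80, then diluted in water. About 20 seeds were sown 1-3 cm deep in pots and grown in a greenhouse at 15-30 °C and 50% relative humidity. Sprays were applied postemergence at the two-leaf stage. Untreated and DMF + Tween-80 solvent controls were included. Injury was scored visually 15 days after treatment, with three replicates per treatment.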

Eclipta prostrata [2] = assay: Post-emergence herbicidal activity against Eclipta prostrata assessed as growth inhibition at emulsified concentrate of 37.5 g/ai ha after 15 days by greenhouse test; type: functional; how it was run: as §2
Rumex acetosa [3] = assay: Post-emergence herbicidal activity against Rumex acetosa assessed as growth inhibition at emulsified concentrate of 150 g/ai ha after 15 days by greenhouse test; type: functional
Rumex acetosa [4] = assay: Post-emergence herbicidal activity against Rumex acetosa assessed as growth inhibition at emulsified concentrate of 75 g/ai ha after 15 days by greenhouse test; type: functional
Rumex acetosa [5] = assay: Post-emergence herbicidal activity against Rumex acetosa assessed as growth inhibition at emulsified concentrate of 37.5 g/ai ha after 15 days by greenhouse test; type: functional
Amaranthus retroflexus [6] = assay: Post-emergence herbicidal activity against Amaranthus retroflexus assessed as growth inhibition at emulsified concentrate of 75 g/ai ha after 15 days by greenhouse test; type: functional; how it was run: as §2
Amaranthus retroflexus [7] = assay: Post-emergence herbicidal activity against Amaranthus retroflexus assessed as growth inhibition at emulsified concentrate of 37.5 g/ai ha after 15 days by greenhouse test; type: functional; how it was run: as §2
Cyperus iria [8] = assay: Post-emergence herbicidal activity against Cyperus iria assessed as growth inhibition at emulsified concentrate of 150 g/ai ha after 15 days by greenhouse test; type: functional
Cyperus iria [9] = assay: Post-emergence herbicidal activity against Cyperus iria assessed as growth inhibition at emulsified concentrate of 75 g/ai ha after 15 days by greenhouse test; type: functional
Cyperus iria [10] = assay: Post-emergence herbicidal activity against Cyperus iria assessed as growth inhibition at emulsified concentrate of 37.5 g/ai ha after 15 days by greenhouse test; type: functional
Abutilon theophrasti [11] = assay: Post-emergence herbicidal activity against Abutilon theophrasti (velvetleaf) assessed as growth inhibition at emulsified concentrate of 150 g/ai ha after 15 days by greenhouse test; type: functional
Abutilon theophrasti [12] = assay: Post-emergence herbicidal activity against Abutilon theophrasti (velvetleaf) assessed as growth inhibition at emulsified concentrate of 37.5 g/ai ha after 15 days by greenhouse test; type: functional
Abutilon theophrasti [13] = assay: Post-emergence herbicidal activity against Abutilon theophrasti (velvetleaf) assessed as growth inhibition at emulsified concentrate of 75 g/ai ha after 15 days by greenhouse test; type: functional
Polygonum humifusum [14] = assay: Post-emergence herbicidal activity against Polygonum humifusum assessed as growth inhibition at emulsified concentrate of 150 g/ai ha after 15 days by greenhouse test; type: functional
Polygonum humifusum [15] = assay: Post-emergence herbicidal activity against Polygonum humifusum assessed as growth inhibition at emulsified concentrate of 75 g/ai ha after 15 days by greenhouse test; type: functional
Polygonum humifusum [16] = assay: Post-emergence herbicidal activity against Polygonum humifusum assessed as growth inhibition at emulsified concentrate of 37.5 g/ai ha after 15 days by greenhouse test; type: functional
Brassica juncea [17] = assay: Post-emergence herbicidal activity against Brassica juncea assessed as growth inhibition at emulsified concentrate of 75 g/ai ha after 15 days by greenhouse test; type: functional; how it was run: as §2
Brassica juncea [18] = assay: Post-emergence herbicidal activity against Brassica juncea assessed as growth inhibition at emulsified concentrate of 37.5 g/ai ha after 15 days by greenhouse test; type: functional; how it was run: as §2
Eclipta prostrata [19] = assay: Post-emergence herbicidal activity against Eclipta prostrata assessed as growth inhibition at emulsified concentrate of 150 g/ai ha after 15 days by greenhouse test; type: functional
How it was run: (§3)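 About 20 seeds sown 1–3 cm deep, grown at 15–30 °C and 50% RH. Dicot seedlings sprayed postemergence at the two-leaf stage with a 100 g/L emulsifiable concentrate (DMF/Tween-80) diluted in water, 150 g ai/ha. Untreated and solvent controls included. Visual rating at 15 days, three replicates.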

Amaranthus retroflexus [20] = assay: Post-emergence herbicidal activity against Amaranthus retroflexus assessed as growth inhibition at emulsified concentrate of 150 g/ai ha after 15 days by greenhouse test; type: functional; how it was run: as §3
Brassica juncea [21] = assay: Post-emergence herbicidal activity against Brassica juncea assessed as growth inhibition at emulsified concentrate of 150 g/ai ha after 15 days by greenhouse test; type: functional; how it was run: as §3
Poa annua = assay: Post-emergence herbicidal activity against Poa annua assessed as growth inhibition at emulsified concentrate of 150 g/ai ha after 15 days by greenhouse test; type: functional; how it was run: as §1
[22] = molecular target: T1, Protoporphyrinogen oxidase (Homo sapiens, UniProt P50336); assay: Inhibition of Homo sapiens (human) recombinant protoporphyrinogen oxidase expressed in Escherichia coli JM109 assessed as oxidation of protoporphyrinogen IX substrate by fluorescence assay
T1 sequence (P50336 whole entry): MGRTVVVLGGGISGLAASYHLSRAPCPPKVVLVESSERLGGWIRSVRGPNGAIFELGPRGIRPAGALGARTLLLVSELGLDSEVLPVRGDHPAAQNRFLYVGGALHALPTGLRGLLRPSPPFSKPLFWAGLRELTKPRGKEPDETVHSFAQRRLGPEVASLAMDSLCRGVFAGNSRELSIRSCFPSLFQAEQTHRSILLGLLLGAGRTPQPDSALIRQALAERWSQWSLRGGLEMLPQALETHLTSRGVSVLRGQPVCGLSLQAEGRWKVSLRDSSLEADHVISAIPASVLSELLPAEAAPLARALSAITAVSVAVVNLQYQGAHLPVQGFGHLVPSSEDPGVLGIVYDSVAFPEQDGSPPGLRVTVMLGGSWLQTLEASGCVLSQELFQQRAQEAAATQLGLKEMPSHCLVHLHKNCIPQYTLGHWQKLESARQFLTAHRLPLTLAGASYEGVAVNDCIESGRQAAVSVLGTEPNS

| Compound | inhibition (INH) (Digitaria sanguinalis) [%] | inhibition (INH) (Echinochloa crus-galli) [%] | inhibition (INH) (Eclipta prostrata [1]) [%] | inhibition (INH) (Eclipta prostrata [2]) [%] | inhibition (INH) (Rumex acetosa [3]) [%] | inhibition (INH) (Rumex acetosa [4]) [%] | inhibition (INH) (Rumex acetosa [5]) [%] | inhibition (INH) (Amaranthus retroflexus [6]) [%] | inhibition (INH) (Amaranthus retroflexus [7]) [%] | inhibition (INH) (Cyperus iria [8]) [%] | inhibition (INH) (Cyperus iria [9]) [%] | inhibition (INH) (Cyperus iria [10]) [%] | inhibition (INH) (Abutilon theophrasti [11]) [%] | inhibition (INH) (Abutilon theophrasti [12]) [%] | inhibition (INH) (Abutilon theophrasti [13]) [%] | inhibition (INH) (Polygonum humifusum [14]) [%] | inhibition (INH) (Polygonum humifusum [15]) [%] | inhibition (INH) (Polygonum humifusum [16]) [%] | inhibition (INH) (Brassica juncea [17]) [%] | inhibition (INH) (Brassica juncea [18]) [%] | also measured |
| --- | --- | --- | --- | --- | --- | --- | --- | --- | --- | --- | --- | --- | --- | --- | --- | --- | --- | --- | --- | --- | --- |
| CCOC(=O)CSc1nc2cc(-n3nc(C(C)(C)C)oc3=O)c(F)cc2s1 | 0 | 0 | 0 | 0 | 70 | 50 | 50 | 50 | 50 | 70 | 70 | 60 | 0 | 0 | 0 | 80 | 70 | 70 | 50 | 0 | inhibition (INH) (Eclipta prostrata [19]): 50%; inhibition (INH) (Amaranthus retroflexus [20]): 90%; inhibition (INH) (Brassica juncea [21]): 50%; inhibition (INH) (Poa annua): 0%; Ki [22]: 1.58 µM |
| CCOC(=O)C(C)Sc1nc2cc(-n3nc(C(C)(C)C)oc3=O)c(F)cc2s1 (stereo not given) | 50 | 0 | 85 | 80 | 100 | 95 | 95 | 60 | 60 | 100 | 90 | 90 | 100 | 80 | 100 | 70 | 70 | 60 | 70 | 70 | inhibition (INH) (Eclipta prostrata [19]): 95%; inhibition (INH) (Amaranthus retroflexus [20]): 90%; inhibition (INH) (Brassica juncea [21]): 75%; inhibition (INH) (Poa annua): 0%; Ki [22]: 1.42 µM |
| CC(C)OC(=O)CSc1nc2cc(-n3nc(C(C)(C)C)oc3=O)c(F)cc2s1 | 0 | 0 | 0 | 0 | 70 | 60 | 50 | 85 | 0 | 60 | 50 | 50 | 0 | 0 | 0 | 60 | 40 | 40 | 50 | 40 | inhibition (INH) (Eclipta prostrata [19]): 70%; inhibition (INH) (Amaranthus retroflexus [20]): 90%; inhibition (INH) (Brassica juncea [21]): 40%; inhibition (INH) (Poa annua): 0%; Ki [22]: 1.17 µM |
| CCCOC(=O)CSc1nc2cc(-n3nc(C(C)(C)C)oc3=O)c(F)cc2s1 | 0 | 0 | 40 | 0 | 70 | 60 | 50 | 60 | 0 | 60 | 40 | 40 | 0 | 0 | 0 | 80 | 70 | 60 | 50 | 50 | inhibition (INH) (Eclipta prostrata [19]): 90%; inhibition (INH) (Amaranthus retroflexus [20]): 100%; inhibition (INH) (Brassica juncea [21]): 50%; inhibition (INH) (Poa annua): 0%; Ki [22]: 0.7 µM |
| CCOC(=O)CCCSc1nc2cc(-n3nc(C(C)(C)C)oc3=O)c(F)cc2s1 | 0 | 0 | 60 | 50 | 70 | 60 | 50 | 80 | 60 | 70 | 60 | 60 | 50 | 0 | 0 | 80 | 80 | 50 | 50 | 50 | inhibition (INH) (Eclipta prostrata [19]): 70%; inhibition (INH) (Amaranthus retroflexus [20]): 90%; inhibition (INH) (Brassica juncea [21]): 50%; inhibition (INH) (Poa annua): 0%; Ki [22]: 0.7 µM |
| CCOC(=O)C(C)Sc1nc2cc(-n3nc(C(C)(C)C)oc3=O)c(Cl)cc2s1 (stereo not given) | 0 | 0 | 40 | 0 | 60 | 30 | 0 | 100 | 60 | 70 | 60 | 60 | 0 | 0 | 0 | 70 | 60 | 40 | 0 | 0 | inhibition (INH) (Eclipta prostrata [19]): 70%; inhibition (INH) (Amaranthus retroflexus [20]): 100%; inhibition (INH) (Brassica juncea [21]): 50%; inhibition (INH) (Poa annua): 0%; Ki [22]: 1.69 µM |
| CCOC(=O)CCSc1nc2cc(-n3nc(C(C)(C)C)oc3=O)c(Cl)cc2s1 | 0 | 0 | 60 | 50 | 70 | 70 | 60 | 60 | 50 | 60 | 50 | 40 | 0 | 0 | 0 | 70 | 70 | 70 | 60 | 60 | inhibition (INH) (Eclipta prostrata [19]): 60%; inhibition (INH) (Amaranthus retroflexus [20]): 80%; inhibition (INH) (Brassica juncea [21]): 70%; inhibition (INH) (Poa annua): 0%; Ki [22]: 0.25 µM |

Source: ChEMBL document CHEMBL3045650, “Design, synthesis, and 3D-QSAR analysis of novel 1,3,4-oxadiazol-2(3H)-ones as protoporphyrinogen oxidase inhibitors” (J Agric Food Chem, 2010)
